Experimental data from ChEMBL document CHEMBL1145811, “Synthesis and antibacterial activity of a novel series of acylides: 3-O-(3-pyridyl)acetylerythromycin A derivatives” (J Med Chem, 2003).
In brackets after ≈: the same amount, converted by molar mass.

How the values were obtained:
Format in all cases: functional
[1] = system: Haemophilus influenzae; test: In vitro minimum inhibitory concentration for antibacterial activity against Haemophilus influenzae ATCC 33533 (ampicillin-resistant strain that produces beta-lactamase)
Summary of the method: (§1)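 Agar dilution MIC determined by the Japan Society of Chemotherapy standard method for aerobic bacteria.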

[2] = system: Haemophilus influenzae; test: In vitro minimum inhibitory concentration for antibacterial activity against Haemophilus influenzae ATCC 43095 (ampicillin-susceptible strain that does not produce beta-lactamase); summary of the method: as §1
[3] = system: Staphylococcus aureus; test: In vitro minimum inhibitory concentration for antibacterial activity against erythromycin-susceptible strain Staphylococcus aureus […]
Summary of the method: (§2)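 MIC by agar dilution following the Japan Society of Chemotherapy standard method for aerobic bacteria. S. aureus 209P-JC and S. pneumoniae IID553 are erythromycin-susceptible strains.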

[4] = system: Staphylococcus aureus; test: In vitro minimum inhibitory concentration for antibacterial activity against Staphylococcus aureus B1 (inducibly MLSb-resistant strain encoded by the erm(C) gene); summary of the method: as §1
[5] = system: Streptococcus pneumoniae; test: In vitro minimum inhibitory concentration for antibacterial activity against erythromycin-susceptible strain Streptococcus pneumoniae IID553; summary of the method: as §2
[6] = system: Streptococcus pneumoniae; test: In vitro minimum inhibitory concentration for antibacterial activity against Streptococcus pneumoniae 210 (efflux-resistant strain encoded by the mef(A) gene); summary of the method: as §1
[7] = system: Streptococcus pneumoniae; test: In vitro minimum inhibitory concentration for antibacterial activity against Streptococcus pneumoniae 211 (MLSb-resistant strain encoded by the erm(B) gene); summary of the method: as §1
[8] = system: Staphylococcus aureus; test: In vitro minimum inhibitory concentration for antibacterial activity against Staphylococcus aureus SR138 (constitutively MLSb-resistant strain encoded by the erm(A) gene); summary of the method: as §1

Row | Structure (SMILES) | MIC [1] [µg/mL] | MIC [2] [µg/mL] | MIC [3] [µg/mL] | MIC [4] [µg/mL] | MIC [5] [µg/mL] | MIC [6] [µg/mL] | MIC [7] [µg/mL] | MIC [8] [µg/mL]
1 | CC[C@H]1OC(=O)[C@H](C)[C@@H](OC(=O)Cc2ccccn2)[C@H](C)[C@@H](OC2O[C@H](C)C[C@H](N(C)C)[C@H]2O)[C@@](C)(OC)C[C@@H](C)C(=O)[C@H](C)[C@@H](O)[C@]1(C)O (stereo partly specified) | 25 (≈ 35.3 µM) | 50 (≈ 70.5 µM) | 1.56 (≈ 2.2 µM) | 1.56 (≈ 2.2 µM) | 0.39 (≈ 0.55 µM) | 0.39 (≈ 0.55 µM) | > 100 | > 100
2 | CC[C@H]1OC(=O)[C@H](C)[C@@H](OC(=O)Cc2ccncc2)[C@H](C)[C@@H](OC2O[C@H](C)C[C@H](N(C)C)[C@H]2O)[C@@](C)(OC)C[C@@H](C)C(=O)[C@H](C)[C@@H](O)[C@]1(C)O (stereo partly specified) | 50 (≈ 70.5 µM) | 50 (≈ 70.5 µM) | 0.78 (≈ 1.1 µM) | 1.56 (≈ 2.2 µM) | 0.39 (≈ 0.55 µM) | 0.39 (≈ 0.55 µM) | > 100 | > 100
3 | CC[C@H]1OC(=O)[C@H](C)[C@@H](OC(=O)Cc2cccnc2)[C@H](C)[C@@H](OC2O[C@H](C)C[C@H](N(C)C)[C@H]2O)[C@@](C)(O)C[C@@H](C)[C@H](O)[C@H](C)[C@@H](O)[C@]1(C)O (stereo partly specified) | 12.5 (≈ 17.9 µM) | 12.5 (≈ 17.9 µM) | 3.13 (≈ 4.49 µM) | 6.25 (≈ 8.97 µM) | 0.78 (≈ 1.12 µM) | 0.78 (≈ 1.12 µM) | > 100 | > 100
4 | CC[C@H]1OC(=O)[C@H](C)[C@@H](OC(=O)Cc2ccccn2)[C@H](C)[C@@H](OC2O[C@H](C)C[C@H](N(C)C)[C@H]2O)[C@@]2(C)C[C@@H](C)[C@H](OC(=O)O2)[C@H](C)[C@H]2OC(=O)O[C@@]21C (stereo partly specified) | 6.25 (≈ 8.35 µM) | 6.25 (≈ 8.35 µM) | 0.2 (≈ 0.267 µM) | 0.78 (≈ 1.04 µM) | 0.05 (≈ 0.0668 µM) | 0.2 (≈ 0.267 µM) | 100 (≈ 134 µM) | > 100
5 | CC[C@H]1OC(=O)[C@H](C)[C@@H](O)[C@H](C)[C@@H](OC2O[C@H](C)C[C@H](N(C)C)[C@H]2O)[C@@]2(C)C[C@@H](C)[C@H](OC(=O)O2)[C@H](C)[C@H]2OC(=O)O[C@@]21C (stereo partly specified) | 100 (≈ 159 µM) | 50 (≈ 79.4 µM) | 12.5 (≈ 19.8 µM) | > 100 | 0.78 (≈ 1.24 µM) | 1.56 (≈ 2.48 µM) | > 100 | > 100
6 | CC[C@H]1OC(=O)[C@H](C)[C@@H](OC(=O)Cc2ccc(OC)cc2)[C@H](C)[C@@H](OC2O[C@H](C)C[C@H](N(C)C)[C@H]2O)[C@@](C)(OC)C[C@@H](C)C(=O)[C@H](C)[C@@H](O)[C@]1(C)O (stereo partly specified) | 50 (≈ 67.8 µM) | 100 (≈ 136 µM) | 1.56 (≈ 2.11 µM) | 12.5 (≈ 16.9 µM) | 0.78 (≈ 1.06 µM) | 0.78 (≈ 1.06 µM) | > 100 | > 100
7 | CC[C@H]1OC(=O)[C@H](C)[C@@H](OC(=O)Cc2ccccc2OC)[C@H](C)[C@@H](OC2O[C@H](C)C[C@H](N(C)C)[C@H]2O)[C@@](C)(OC)C[C@@H](C)C(=O)[C@H](C)[C@@H](O)[C@]1(C)O (stereo partly specified) | 100 (≈ 136 µM) | > 100 | 3.13 (≈ 4.24 µM) | 12.5 (≈ 16.9 µM) | 1.56 (≈ 2.11 µM) | 1.56 (≈ 2.11 µM) | > 100 | > 100
8 | CC[C@H]1OC(=O)[C@H](C)[C@@H](OC(=O)Cc2ccncc2)[C@H](C)[C@@H](OC2O[C@H](C)C[C@H](N(C)C)[C@H]2O)[C@@]2(C)C[C@@H](C)[C@H](OC(=O)O2)[C@H](C)[C@H]2OC(=O)O[C@@]21C (stereo partly specified) | 6.25 (≈ 8.35 µM) | 12.5 (≈ 16.7 µM) | 0.2 (≈ 0.267 µM) | 0.39 (≈ 0.521 µM) | 0.05 (≈ 0.0668 µM) | 0.2 (≈ 0.267 µM) | > 100 | > 100
9 | CC[C@H]1OC(=O)[C@H](C)[C@@H](OC(=O)Cc2cccnc2)[C@H](C)[C@@H](OC2O[C@H](C)C[C@H](N(C)C)[C@H]2O)[C@@](C)(O)C[C@@H](C)CN(C)[C@H](C)[C@@H](O)[C@]1(C)O (stereo partly specified) | 1.56 (≈ 2.2 µM) | 1.56 (≈ 2.2 µM) | 3.13 (≈ 4.41 µM) | 6.25 (≈ 8.8 µM) | 0.78 (≈ 1.1 µM) | 0.78 (≈ 1.1 µM) | > 100 | > 100
10 | CC[C@H]1OC(=O)[C@H](C)[C@@H](OC(=O)Cc2cccnc2)[C@H](C)[C@@H](OC2O[C@H](C)C[C@H](N(C)C)[C@H]2O)[C@@](C)(O)C[C@@H](C)C(=O)[C@H](C)[C@@H](O)[C@]1(C)O (stereo partly specified) | 12.5 (≈ 18 µM) | 12.5 (≈ 18 µM) | 1.56 (≈ 2.25 µM) | 6.25 (≈ 8.99 µM) | 0.2 (≈ 0.288 µM) | 0.78 (≈ 1.12 µM) | > 100 | > 100
11 | CC[C@H]1OC(=O)[C@H](C)[C@@H](OC(=O)Cc2ccccc2[N+](=O)[O-])[C@H](C)[C@@H](OC2O[C@H](C)C[C@H](N(C)C)[C@H]2O)[C@@](C)(OC)C[C@@H](C)C(=O)[C@H](C)[C@@H](O)[C@]1(C)O (stereo partly specified) | 50 (≈ 66.4 µM) | 50 (≈ 66.4 µM) | 0.39 (≈ 0.518 µM) | 0.78 (≈ 1.04 µM) | 0.2 (≈ 0.266 µM) | 0.2 (≈ 0.266 µM) | > 100 | > 100
12 | CC[C@H]1OC(=O)[C@H](C)[C@@H](OC(=O)Cc2cccc(OC)c2)[C@H](C)[C@@H](OC2O[C@H](C)C[C@H](N(C)C)[C@H]2O)[C@@](C)(OC)C[C@@H](C)C(=O)[C@H](C)[C@@H](O)[C@]1(C)O (stereo partly specified) | 25 (≈ 33.9 µM) | 50 (≈ 67.8 µM) | 1.56 (≈ 2.11 µM) | 3.13 (≈ 4.24 µM) | 0.39 (≈ 0.529 µM) | 0.39 (≈ 0.529 µM) | > 100 | > 100
13 | CC[C@H]1OC(=O)[C@H](C)[C@@H](OC(=O)Cc2cccnc2)[C@H](C)[C@@H](OC2O[C@H](C)C[C@H](N(C)C)[C@H]2O)[C@@](C)(OC)C[C@@H](C)/C(=N\O)[C@H](C)[C@@H](O)[C@]1(C)O (stereo partly specified) | 12.5 (≈ 17.3 µM) | 12.5 (≈ 17.3 µM) | 0.78 (≈ 1.08 µM) | 1.56 (≈ 2.15 µM) | 0.2 (≈ 0.276 µM) | 0.39 (≈ 0.539 µM) | > 100 | > 100
14 | CC[C@H]1OC(=O)[C@H](C)[C@@H](OC2C[C@@](C)(OC)[C@@H](O)[C@H](C)O2)[C@H](C)[C@@H](OC2O[C@H](C)C[C@H](N(C)C)[C@H]2O)[C@@]2(C)C[C@@H](C)[C@H](OC(=O)O2)[C@H](C)[C@H]2OC(=O)O[C@@]21C (stereo partly specified) | 1.56 (≈ 1.98 µM) | 1.56 (≈ 1.98 µM) | 0.1 (≈ 0.127 µM) | > 100 | 0.1 (≈ 0.127 µM) | 0.39 (≈ 0.495 µM) | > 100 | > 100
15 | CC[C@H]1OC(=O)[C@H](C)[C@@H](OC(=O)Cc2cccnc2)[C@H](C)[C@@H](OC2O[C@H](C)C[C@H](N(C)C)[C@H]2O)[C@@](C)(O)C[C@@H](C)[C@H](O)[C@H](C)[C@H]2OC(=O)O[C@@]21C (stereo partly specified) | 6.25 (≈ 8.65 µM) | 3.13 (≈ 4.33 µM) | 0.78 (≈ 1.08 µM) | 0.78 (≈ 1.08 µM) | 0.1 (≈ 0.138 µM) | 0.2 (≈ 0.277 µM) | > 100 | > 100
16 | CC[C@H]1OC(=O)[C@H](C)[C@@H](OC(=O)CCc2cccc(OC)c2)[C@H](C)[C@@H](OC2O[C@H](C)C[C@H](N(C)C)[C@H]2O)[C@@](C)(OC)C[C@@H](C)C(=O)[C@H](C)[C@@H](O)[C@]1(C)O (stereo partly specified) | 100 (≈ 133 µM) | 100 (≈ 133 µM) | 3.13 (≈ 4.16 µM) | 3.13 (≈ 4.16 µM) | 0.78 (≈ 1.04 µM) | 0.78 (≈ 1.04 µM) | > 100 | > 100
17 | CC[C@H]1OC(=O)[C@H](C)[C@@H](OC(=O)Cc2cccnc2)[C@H](C)[C@@H](OC2O[C@H](C)C[C@H](N(C)C)[C@H]2O)[C@@](C)(O)C[C@@H](C)[C@@H]2OC(=O)O[C@H]([C@H]2C)[C@]1(C)O (stereo partly specified) | 6.25 (≈ 8.65 µM) | 12.5 (≈ 17.3 µM) | 0.78 (≈ 1.08 µM) | 1.56 (≈ 2.16 µM) | 0.1 (≈ 0.138 µM) | 0.39 (≈ 0.54 µM) | > 100 | > 100
